Test results published in ChEMBL document CHEMBL2380229, “Design, synthesis, cytotoxic evaluation and tubulin inhibitory activity of 4-aryl-5-(3,4,5-trimethoxyphenyl)-2-alkylthio-1H-imidazole derivatives” (Bioorg Med Chem, 2013).
pIC50: −log10 of the molar value. Active and inactive are the calls of the source. No cut-off for these calls is given here.

Columns and labels:
[1] = system: MCF7; assay: Cytotoxicity against human MCF7 cells assessed as growth inhibition after 48 hrs by MTT assay; format: functional, cell-based; conditions: MCF7, 48 h
Method in brief: (§1)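 MTT assay. Cells seeded at 8000–10,000 viable cells per well and allowed 24 h before a 48 h compound exposure. MTT (5 mg/mL solution) added for a further 4 h, then formazan dissolved in DMSO. Absorbance read at 550 nm against a 690 nm reference. Two independent experiments in triplicate. IC50 by nonlinear regression, mean ± SD.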

[2] = system: AGS; assay: Cytotoxicity against human AGS cells assessed as growth inhibition after 48 hrs by MTT assay; format: functional, cell-based; method in brief: as §1
[3] = species on record: Ovis aries; assay: Inhibition of sheep brain microtubule polymerization at 2 uM after 15 mins by UV-vis spectrophotometric analysis
Method in brief: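 Purified microtubule protein preincubated 15 min with compound in PEM buffer (100 mM PIPES pH 6.9, 1 mM MgSO₄, 1 mM EGTA), then cooled to 0 °C. GTP added (1 mM final), and assembly started by warming from 0 to 37 °C. Polymerization followed as absorbance change at 350 nm.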

[4] = system: HT-29; assay: Cytotoxicity against human HT-29 cells assessed as growth inhibition after 48 hrs by MTT assay; format: functional, cell-based; conditions: HT-29, 48 h; method in brief: as §1
[5] = system: NIH3T3; assay: Cytotoxicity against mouse NIH/3T3 cells assessed as growth inhibition after 48 hrs by MTT assay; format: functional, cell-based; conditions: NIH3T3, 48 h; method in brief: as §1
[6] = species on record: Ovis aries; assay: Inhibition of sheep brain microtubule polymerization at 5 uM after 15 mins by UV-vis spectrophotometric analysis
Method in brief: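 Purified tubulin (12 µM) in PEM buffer (100 mM PIPES pH 6.9, 1 mM MgSO4, 1 mM EGTA) preincubated 15 min with compound (5 µM final), then cooled to 0 °C. GTP added to 1 mM final. Assembly started by warming from 0 to 37 °C and followed by absorbance at 350 nm. Positive control at 2 µM final.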

[7] = system: NIH3T3; assay: Cell cycle arrest in mouse NIH/3T3 cells assessed as accumulation at S phase at 0.10 uM after 24 hrs by propidium iodide staining-based FACS flow cytometric analysis (reference value: 24.39%); format: functional
[8] = system: NIH3T3; assay: Cell cycle arrest in mouse NIH/3T3 cells assessed as accumulation at G2/M phase at 0.10 uM after 24 hrs by propidium iodide staining-based FACS flow cytometric analysis (reference value: 35.70%); format: functional
[9] = system: NIH3T3; assay: Cell cycle arrest in mouse NIH/3T3 cells assessed as accumulation at G0/G1 phase at 0.10 uM after 24 hrs by propidium iodide staining-based FACS flow cytometric analysis (reference value: 39.91%); format: functional

For `COc1ccc(/C=C\c2cc(OC)c(OC)c(OC)c2)cc1O` [COMBRETASTATIN A4], the pIC50 [1] was 6.40, the pIC50 [2] was 7.40 and the inhibition [3] was “Active”. For the same compound, the pIC50 [4] was 6.74 and the pIC50 [5] was 7.70.

Work on `CCSc1nc(-c2ccc(OC)c(OC)c2)c(-c2ccc(OC)c(OC)c2)[nH]1` yielded a pIC50 [1] of 4.82, a pIC50 [2] of 4.47 and a pIC50 [4] of 4.67. It also gave a pIC50 [5] of 4.56.

Compound `COc1ccc(-c2[nH]c(SC)nc2-c2cc(OC)c(OC)c(OC)c2)c(OC)c1` has a pIC50 [1] of 5.38, a pIC50 [2] of 4.63 and a pIC50 [4] of 4.73. For the same compound, the pIC50 [5] was 4.92.

`CCSc1nc(-c2cc(OC)c(OC)c(OC)c2)c(-c2ccc(OC)cc2OC)[nH]1` gave a pIC50 [1] of 5.45, a pIC50 [2] of 4.73 and a pIC50 [4] of 5.18. For the same compound, the pIC50 [5] was 5.14.

`CCSc1nc(-c2cc(OC)c(OC)c(OC)c2)c(-c2ccc(OC)cc2)[nH]1` was tested, and the “microtubule polymerization inhibition (active/inactive call)” value [6] was “Active”, the pIC50 [1] was 6.12 and the pIC50 [2] was 7.15. For the same compound, the pIC50 [4] was 6.44 and the pIC50 [5] was 6.59.

Work on `CCSc1nc(-c2cc(OC)c(OC)c(OC)c2)c(-c2ccccc2OC)[nH]1` yielded a pIC50 [1] of 4.96, a pIC50 [2] of 4.39 and a pIC50 [4] of 4.73. The pIC50 [5] was 4.44.

For `COc1ccc(-c2[nH]c(SC)nc2-c2cc(OC)c(OC)c(OC)c2)cc1OC`, the “microtubule polymerization inhibition (active/inactive call)” value [6] was “Active”, the pIC50 [1] was 5.39 and the pIC50 [2] was 4.98. It also gave a pIC50 [4] of 5.32 and a pIC50 [5] of 5.22.

`COc1cc(-c2nc(SC)[nH]c2-c2cc(OC)c(OC)c(OC)c2)cc(OC)c1OC` gave a pIC50 [4] of under 4.30 and a pIC50 [5] of under 4.30.

Work on `COc1cc(-c2nc(SC)[nH]c2-c2cccc(OC)c2OC)cc(OC)c1OC` yielded a pIC50 [1] of 4.74, a pIC50 [2] of 4.45 and a pIC50 [4] of 4.56. For the same compound, the pIC50 [5] was 4.52.

In the case of `CCSc1nc(-c2cc(OC)c(OC)c(OC)c2)c(-c2ccc(OC)c(OC)c2)[nH]1`, the “microtubule polymerization inhibition (active/inactive call)” value [6] was “Active”, the pIC50 [1] was 4.88 and the pIC50 [2] was 4.43. The pIC50 [4] was 4.68 and the pIC50 [5] was 4.85.

With `CCSc1nc(-c2cc(OC)c(OC)c(OC)c2)c(-c2cc(OC)c(OC)c(OC)c2)[nH]1` the pIC50 [4] was under 4.30 and the pIC50 [5] was under 4.30.

`CCSc1nc(-c2cc(OC)c(OC)c(OC)c2)c(-c2cccc(OC)c2OC)[nH]1` was tested, and the pIC50 [1] was 4.64, the pIC50 [2] was 4.41 and the pIC50 [4] was 4.44. The pIC50 [5] was 4.57.

In the case of `COc1ccccc1-c1[nH]c(SC)nc1-c1cc(OC)c(OC)c(OC)c1`, the pIC50 [1] was 4.91, the pIC50 [2] was 4.31 and the pIC50 [4] was 4.66. For the same compound, the pIC50 [5] was 4.41.

Compound `COc1ccc(-c2nc(SC)[nH]c2-c2ccc(OC)c(OC)c2)cc1OC` has a pIC50 [1] of 4.77, a pIC50 [2] of 4.46 and a pIC50 [4] of 4.62. It also gave a pIC50 [5] of 4.45.

For `COc1ccc(-c2[nH]c(SC)nc2-c2cc(OC)c(OC)c(OC)c2)cc1`, the “microtubule polymerization inhibition (active/inactive call)” value [6] was “Active”, the pIC50 [1] was 6.28 and the pIC50 [2] was 7.22. It also gave an Activity [7] of 7.07%, an Activity [8] of 91.93% and a pIC50 [4] of 6.60. It also gave a pIC50 [5] of 7.22 and an Activity [9] of 1.01%.
